Legend:
HL-60 [1] = test: Antiproliferative activity against human HL60 cells at 4 uM after 36 hrs by PrestoBlue dye based assay relative to control; format: functional
HEL 92.1.7 = test: cells; format: functional, cell-based; settings: Homo sapiens, HEL 92.1.7, 36 h
cells [2] = format: ADME, cell-based; settings: Homo sapiens, AC10, 24 h
KMS-12-BM = test: cells; format: functional, cell-based; settings: Homo sapiens, 48 h
Jurkat = test: cells; format: functional, cell-based; settings: Homo sapiens
HL-60 [3] = test: Antiproliferative activity against human HL60 cells; format: functional, cell-based
MDA-MB-231 = test: cells; format: functional, cell-based; settings: Homo sapiens, MDA-MB-231, 72 h
HCT-116 = test: Antiproliferative activity against human HCT116 cells after 72 hrs by MTT assay; format: functional, cell-based; settings: HCT-116, 72 h
[4] = target: T1, Tyrosine-protein kinase JAK2 (Homo sapiens, UniProt O60674); test: Inhibition of human JAK2 using poly[Glu:Tyr] as substrate in presence of [gamma-33P]-ATP
[5] = target: T1, Tyrosine-protein kinase JAK2; test: Binding affinity to N-terminal His tagged human recombinant JAK2 (1014 to 1132 residues) expressed in Escherichia coli after 60 to 90 mins by LC/MS analysis; settings: read-out: Kd(app)
MCF7 = test: cells; format: functional, cell-based; settings: Homo sapiens, MCF7, 72 h
PC-3 = test: cells; format: functional, cell-based; settings: Homo sapiens, PC-3, 72 h
[6] = target: T2, Protein deacetylase HDAC6 (Homo sapiens, UniProt Q9UBN7); test: Inhibition of N-terminal GST tagged human HDAC6 (1 to 1215 residues) expressed in baculovirus infected insect cells using RHKKAc as substrate in presence of ATP
T2 sequence (Q9UBN7 whole entry): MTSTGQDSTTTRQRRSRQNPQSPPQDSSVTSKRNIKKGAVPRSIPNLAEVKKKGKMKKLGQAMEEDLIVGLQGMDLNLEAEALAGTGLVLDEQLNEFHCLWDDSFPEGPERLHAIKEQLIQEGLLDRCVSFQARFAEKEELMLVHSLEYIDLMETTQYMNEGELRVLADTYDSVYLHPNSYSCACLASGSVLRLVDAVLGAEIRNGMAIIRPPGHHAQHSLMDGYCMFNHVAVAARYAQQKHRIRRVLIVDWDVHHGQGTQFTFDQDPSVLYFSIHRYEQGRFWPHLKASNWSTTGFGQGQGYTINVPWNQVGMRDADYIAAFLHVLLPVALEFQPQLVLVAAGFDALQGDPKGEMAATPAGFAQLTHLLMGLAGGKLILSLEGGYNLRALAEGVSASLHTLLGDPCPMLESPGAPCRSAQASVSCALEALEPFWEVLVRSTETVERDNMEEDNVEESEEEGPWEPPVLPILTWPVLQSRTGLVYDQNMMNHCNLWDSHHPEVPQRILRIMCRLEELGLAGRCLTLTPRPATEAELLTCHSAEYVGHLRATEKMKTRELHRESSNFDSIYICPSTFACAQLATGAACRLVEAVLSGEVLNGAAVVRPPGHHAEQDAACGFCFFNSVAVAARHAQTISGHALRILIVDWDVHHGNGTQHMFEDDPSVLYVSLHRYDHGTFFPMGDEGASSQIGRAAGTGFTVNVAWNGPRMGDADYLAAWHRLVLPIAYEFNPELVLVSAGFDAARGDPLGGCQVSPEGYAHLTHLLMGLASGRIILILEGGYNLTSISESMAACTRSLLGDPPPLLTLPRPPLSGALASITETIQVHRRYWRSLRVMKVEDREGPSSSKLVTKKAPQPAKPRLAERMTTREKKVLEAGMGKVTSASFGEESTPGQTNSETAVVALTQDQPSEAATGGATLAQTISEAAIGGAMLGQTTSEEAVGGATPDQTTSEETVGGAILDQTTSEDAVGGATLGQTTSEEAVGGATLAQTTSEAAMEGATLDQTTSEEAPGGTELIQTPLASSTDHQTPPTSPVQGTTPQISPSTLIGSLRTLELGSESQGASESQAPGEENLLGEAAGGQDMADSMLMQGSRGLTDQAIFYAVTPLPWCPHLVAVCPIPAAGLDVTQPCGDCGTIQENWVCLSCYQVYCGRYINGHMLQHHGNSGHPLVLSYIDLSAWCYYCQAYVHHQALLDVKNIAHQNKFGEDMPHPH

MOLM-14 = test: cells; format: functional, cell-based; settings: Homo sapiens, MOLM-14, 48 h
cells [7] = format: functional, cell-based; settings: Homo sapiens, NKYS, 48 h
Histone deacetylase 1 = Histone deacetylase 1 (Homo sapiens, UniProt Q13547); test: Inhibition of C-terminal FLAG His tagged full length human recombinant HDAC1 (1 to 482 residues) expressed in baculovirus infected sf21 cells using RHKKAc as substrate in presence of ATP
[8] = target: T3, Tyrosine-protein kinase JAK3 (Homo sapiens, UniProt P52333); test: Inhibition of human JAK3 using GEEEEYFELVKKKK as substrate in presence of [gamma-33P]-ATP
T3 sequence (P52333 whole entry): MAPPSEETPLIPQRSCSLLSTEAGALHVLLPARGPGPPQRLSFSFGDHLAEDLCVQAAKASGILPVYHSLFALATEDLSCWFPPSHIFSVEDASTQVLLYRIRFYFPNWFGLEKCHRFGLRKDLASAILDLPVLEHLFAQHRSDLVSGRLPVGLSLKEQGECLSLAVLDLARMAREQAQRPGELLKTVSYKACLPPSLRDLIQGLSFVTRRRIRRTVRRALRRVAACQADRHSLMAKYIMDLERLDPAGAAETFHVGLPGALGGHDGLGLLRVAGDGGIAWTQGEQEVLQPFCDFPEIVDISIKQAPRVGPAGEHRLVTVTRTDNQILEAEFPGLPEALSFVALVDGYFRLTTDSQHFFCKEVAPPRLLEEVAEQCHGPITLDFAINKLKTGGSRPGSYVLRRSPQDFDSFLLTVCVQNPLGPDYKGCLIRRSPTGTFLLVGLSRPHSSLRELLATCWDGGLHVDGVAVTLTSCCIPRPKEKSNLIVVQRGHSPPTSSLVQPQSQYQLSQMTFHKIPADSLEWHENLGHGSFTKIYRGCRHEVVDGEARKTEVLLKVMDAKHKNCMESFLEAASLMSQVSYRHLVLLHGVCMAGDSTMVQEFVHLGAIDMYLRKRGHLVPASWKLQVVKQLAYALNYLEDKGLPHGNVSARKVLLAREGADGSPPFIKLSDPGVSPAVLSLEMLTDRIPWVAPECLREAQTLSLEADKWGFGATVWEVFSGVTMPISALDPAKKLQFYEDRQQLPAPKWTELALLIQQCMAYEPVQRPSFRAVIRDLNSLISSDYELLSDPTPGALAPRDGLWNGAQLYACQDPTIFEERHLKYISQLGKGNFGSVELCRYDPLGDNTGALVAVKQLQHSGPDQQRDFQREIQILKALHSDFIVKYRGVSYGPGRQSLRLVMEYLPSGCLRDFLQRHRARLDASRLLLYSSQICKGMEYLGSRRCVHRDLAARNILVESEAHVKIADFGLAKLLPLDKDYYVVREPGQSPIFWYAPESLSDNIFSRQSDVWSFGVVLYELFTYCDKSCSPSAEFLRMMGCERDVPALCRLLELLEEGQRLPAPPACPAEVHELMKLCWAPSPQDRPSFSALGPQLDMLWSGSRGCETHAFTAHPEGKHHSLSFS
How it was run: (§1)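 Kinase inhibition was tested by radiometric "Hotspot" profiling at a contract laboratory with 10 μM ATP.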

Histone deacetylase 9 = Histone deacetylase 9 (Homo sapiens, UniProt Q9UKV0); test: Inhibition of HDAC9 (unknown origin) in presence of ATP
How it was run: (§2)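 HDAC enzyme inhibition was run by a contract laboratory.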

Histone deacetylase 2 = Histone deacetylase 2 (Homo sapiens, UniProt Q92769); test: Inhibition of C-terminal GST tagged human recombinant HDAC2 (1 to 488 residues) expressed in Baculovirus infected insect cells in presence of ATP; how it was run: as §2
[9] = target: Histone deacetylase 4 (Homo sapiens) (UniProt P56524); test: Inhibition of N-terminal GST tagged/C-terminal His tagged human recombinant HDAC4 (627 to 1084 residues) expressed in Baculovirus infected insect cells in presence of ATP; settings: concentration not given here; how it was run: as §2
Histone deacetylase 8 = Histone deacetylase 8 (Homo sapiens, UniProt Q9BY41); test: Inhibition of C-terminal His tagged human recombinant HDAC8 (1 to 377 residues) expressed in Baculovirus infected insect cells in presence of ATP; how it was run: as §2
Histone deacetylase 5 = Histone deacetylase 5 (Homo sapiens, UniProt Q9UQL6); test: Inhibition of C-terminal His tagged human recombinant HDAC5 (657 to 1123 residues) expressed in Baculovirus infected insect cells in presence of ATP; how it was run: as §2
[10] = target: Non-receptor tyrosine-protein kinase TYK2 (Homo sapiens, UniProt P29597); test: Inhibition of human TYK2 using KKSRGDYMTMQIG as substrate in presence of [gamma-33P]-ATP; how it was run: as §1
[11] = target: Histone deacetylase 11 (Homo sapiens) (UniProt Q96DB2); test: Inhibition of C-terminal His tagged human recombinant HDAC11 (1 to 347 residues) expressed in Baculovirus infected insect cells at 10 uM in presence of ATP relative to control; how it was run: as §2
[12] = target: Histone deacetylase 7 (Homo sapiens) (UniProt Q8WUI4); test: Inhibition of N-terminal GST tagged human recombinant HDAC7 (518 to 991 residues) expressed in Baculovirus infected insect cells at 10 uM in presence of ATP relative to control; how it was run: as §2
[13] = target: Histone deacetylase 3/Nuclear receptor corepressor 2 (HDAC3/NCoR2) (Homo sapiens, UniProt O15379); test: Inhibition of human recombinant HDAC3 (1 to 428 residues)/N-terminal GST-tagged NCOR2 (395 to 489 residues) expressed in Baculovirus infected insect cells in presence of ATP; how it was run: as §2
[14] = target: Polyamine deacetylase HDAC10 (Homo sapiens, UniProt Q969S8); test: Inhibition of human HDAC10 using fluorogenic peptide from p53 residues 379 to 382 as substrate in presence of ATP; how it was run: as §2
[15] = target: Tyrosine-protein kinase JAK1 (Homo sapiens, UniProt P23458); test: Inhibition of human JAK1 using poly[Glu:Tyr] as substrate in presence of [gamma-33P]-ATP; how it was run: as §1

Sequence of Histone deacetylase 1 (Q13547 whole entry, the tested form may be a part): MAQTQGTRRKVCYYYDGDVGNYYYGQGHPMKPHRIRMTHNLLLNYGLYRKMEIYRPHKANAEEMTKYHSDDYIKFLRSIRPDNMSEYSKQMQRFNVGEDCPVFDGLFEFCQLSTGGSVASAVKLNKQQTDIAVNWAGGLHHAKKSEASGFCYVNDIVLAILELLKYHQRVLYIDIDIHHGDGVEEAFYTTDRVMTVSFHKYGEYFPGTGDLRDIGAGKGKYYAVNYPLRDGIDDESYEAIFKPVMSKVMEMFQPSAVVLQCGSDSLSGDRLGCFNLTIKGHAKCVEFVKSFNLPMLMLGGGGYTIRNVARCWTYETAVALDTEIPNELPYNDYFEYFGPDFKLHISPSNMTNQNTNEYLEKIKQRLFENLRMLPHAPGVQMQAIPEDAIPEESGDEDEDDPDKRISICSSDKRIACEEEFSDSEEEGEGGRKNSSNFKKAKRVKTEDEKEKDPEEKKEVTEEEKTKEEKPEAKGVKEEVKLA
T1 sequence (O60674 whole entry, the tested form may be a part): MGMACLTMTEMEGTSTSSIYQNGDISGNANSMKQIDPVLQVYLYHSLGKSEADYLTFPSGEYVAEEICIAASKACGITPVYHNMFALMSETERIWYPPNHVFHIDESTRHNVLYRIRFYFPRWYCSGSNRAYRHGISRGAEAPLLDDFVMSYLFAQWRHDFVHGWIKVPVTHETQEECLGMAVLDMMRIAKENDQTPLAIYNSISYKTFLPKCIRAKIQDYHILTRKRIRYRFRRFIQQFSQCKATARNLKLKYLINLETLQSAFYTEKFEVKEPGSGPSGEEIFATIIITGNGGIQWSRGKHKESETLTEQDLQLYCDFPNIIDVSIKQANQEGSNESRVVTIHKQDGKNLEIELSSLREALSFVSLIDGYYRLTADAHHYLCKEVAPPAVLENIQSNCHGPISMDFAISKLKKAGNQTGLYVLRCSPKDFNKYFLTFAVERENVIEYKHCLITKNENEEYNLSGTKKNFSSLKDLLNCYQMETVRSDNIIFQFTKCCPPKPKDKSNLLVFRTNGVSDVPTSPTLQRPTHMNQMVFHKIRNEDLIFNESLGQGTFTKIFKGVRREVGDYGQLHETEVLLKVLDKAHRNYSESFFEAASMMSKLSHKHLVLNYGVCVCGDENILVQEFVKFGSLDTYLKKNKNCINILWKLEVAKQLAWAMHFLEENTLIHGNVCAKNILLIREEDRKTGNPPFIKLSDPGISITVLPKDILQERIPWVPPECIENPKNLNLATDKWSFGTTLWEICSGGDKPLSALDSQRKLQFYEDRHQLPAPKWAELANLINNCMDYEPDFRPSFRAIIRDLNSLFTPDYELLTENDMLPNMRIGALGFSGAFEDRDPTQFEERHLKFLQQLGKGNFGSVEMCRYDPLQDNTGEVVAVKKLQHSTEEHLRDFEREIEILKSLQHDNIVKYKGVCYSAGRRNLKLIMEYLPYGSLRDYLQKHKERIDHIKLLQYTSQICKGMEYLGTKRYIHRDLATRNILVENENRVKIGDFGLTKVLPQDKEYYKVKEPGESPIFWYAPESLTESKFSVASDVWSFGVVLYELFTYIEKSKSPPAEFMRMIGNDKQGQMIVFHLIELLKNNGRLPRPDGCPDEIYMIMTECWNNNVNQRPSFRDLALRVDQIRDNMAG
Sequence of Histone deacetylase 7 (Homo sapiens) (Q8WUI4 whole entry, the tested form may be a part): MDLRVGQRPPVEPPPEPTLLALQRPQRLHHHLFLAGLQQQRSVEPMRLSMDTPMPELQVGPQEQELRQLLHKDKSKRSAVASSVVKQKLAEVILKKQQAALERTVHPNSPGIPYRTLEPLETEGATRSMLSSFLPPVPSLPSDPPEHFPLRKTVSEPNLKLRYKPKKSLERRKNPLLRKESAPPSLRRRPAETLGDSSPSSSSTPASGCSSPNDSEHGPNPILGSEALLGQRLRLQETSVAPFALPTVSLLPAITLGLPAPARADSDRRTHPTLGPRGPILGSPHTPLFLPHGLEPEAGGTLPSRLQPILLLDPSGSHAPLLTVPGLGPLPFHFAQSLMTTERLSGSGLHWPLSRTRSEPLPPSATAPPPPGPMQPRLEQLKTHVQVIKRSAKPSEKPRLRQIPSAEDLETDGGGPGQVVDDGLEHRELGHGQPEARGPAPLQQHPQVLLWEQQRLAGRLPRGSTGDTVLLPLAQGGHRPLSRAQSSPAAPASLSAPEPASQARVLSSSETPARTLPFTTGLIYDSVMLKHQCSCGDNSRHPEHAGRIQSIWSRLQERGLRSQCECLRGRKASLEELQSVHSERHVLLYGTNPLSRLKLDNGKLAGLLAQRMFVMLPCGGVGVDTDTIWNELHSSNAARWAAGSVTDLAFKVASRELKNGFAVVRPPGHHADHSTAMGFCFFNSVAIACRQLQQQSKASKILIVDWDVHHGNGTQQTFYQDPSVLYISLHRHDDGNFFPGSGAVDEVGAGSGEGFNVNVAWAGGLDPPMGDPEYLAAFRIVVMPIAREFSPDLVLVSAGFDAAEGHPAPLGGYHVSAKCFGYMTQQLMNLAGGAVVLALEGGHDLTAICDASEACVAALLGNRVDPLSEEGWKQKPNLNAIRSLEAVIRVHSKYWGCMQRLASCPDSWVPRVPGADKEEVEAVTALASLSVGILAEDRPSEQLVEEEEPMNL
Sequence of Histone deacetylase 4 (Homo sapiens) (P56524 whole entry, the tested form may be a part): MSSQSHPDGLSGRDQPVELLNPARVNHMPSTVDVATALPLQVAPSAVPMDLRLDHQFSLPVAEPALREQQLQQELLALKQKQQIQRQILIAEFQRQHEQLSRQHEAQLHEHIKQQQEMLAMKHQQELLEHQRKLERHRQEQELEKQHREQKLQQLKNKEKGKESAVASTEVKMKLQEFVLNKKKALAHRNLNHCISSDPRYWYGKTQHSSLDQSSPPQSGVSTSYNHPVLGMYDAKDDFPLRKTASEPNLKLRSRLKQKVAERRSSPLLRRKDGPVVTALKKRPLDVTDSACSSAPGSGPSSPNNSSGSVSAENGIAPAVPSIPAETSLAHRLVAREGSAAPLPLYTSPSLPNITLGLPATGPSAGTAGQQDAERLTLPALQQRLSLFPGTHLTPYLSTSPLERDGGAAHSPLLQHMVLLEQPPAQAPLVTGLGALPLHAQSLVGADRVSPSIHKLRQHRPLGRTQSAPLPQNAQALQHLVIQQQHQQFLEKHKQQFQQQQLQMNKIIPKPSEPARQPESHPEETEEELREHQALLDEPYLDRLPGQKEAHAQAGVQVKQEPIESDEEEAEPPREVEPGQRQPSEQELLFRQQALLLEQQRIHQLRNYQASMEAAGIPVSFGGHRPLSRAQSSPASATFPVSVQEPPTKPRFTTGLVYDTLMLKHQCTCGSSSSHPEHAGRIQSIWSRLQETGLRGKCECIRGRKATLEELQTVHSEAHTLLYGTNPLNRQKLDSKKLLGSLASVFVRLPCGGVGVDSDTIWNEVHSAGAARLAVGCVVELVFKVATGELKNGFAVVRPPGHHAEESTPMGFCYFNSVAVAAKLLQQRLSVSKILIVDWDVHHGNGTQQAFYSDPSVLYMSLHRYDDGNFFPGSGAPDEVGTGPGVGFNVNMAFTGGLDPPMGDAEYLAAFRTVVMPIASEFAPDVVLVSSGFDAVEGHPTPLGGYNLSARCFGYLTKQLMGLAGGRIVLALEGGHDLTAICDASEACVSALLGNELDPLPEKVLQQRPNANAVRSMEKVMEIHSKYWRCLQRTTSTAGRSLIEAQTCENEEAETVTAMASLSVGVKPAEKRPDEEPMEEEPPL
Sequence of Histone deacetylase 8 (Q9BY41 whole entry, the tested form may be a part): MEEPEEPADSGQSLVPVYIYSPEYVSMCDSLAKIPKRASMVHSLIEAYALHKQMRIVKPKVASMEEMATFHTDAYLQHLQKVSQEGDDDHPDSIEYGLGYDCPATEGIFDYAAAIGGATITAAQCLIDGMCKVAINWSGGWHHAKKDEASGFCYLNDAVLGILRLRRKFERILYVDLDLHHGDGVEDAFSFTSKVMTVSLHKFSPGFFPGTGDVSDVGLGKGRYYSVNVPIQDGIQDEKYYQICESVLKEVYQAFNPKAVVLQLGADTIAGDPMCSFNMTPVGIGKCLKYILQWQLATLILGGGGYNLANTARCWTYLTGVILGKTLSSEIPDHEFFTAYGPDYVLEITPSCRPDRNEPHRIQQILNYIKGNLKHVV
Sequence of Histone deacetylase 11 (Homo sapiens) (Q96DB2 whole entry, the tested form may be a part): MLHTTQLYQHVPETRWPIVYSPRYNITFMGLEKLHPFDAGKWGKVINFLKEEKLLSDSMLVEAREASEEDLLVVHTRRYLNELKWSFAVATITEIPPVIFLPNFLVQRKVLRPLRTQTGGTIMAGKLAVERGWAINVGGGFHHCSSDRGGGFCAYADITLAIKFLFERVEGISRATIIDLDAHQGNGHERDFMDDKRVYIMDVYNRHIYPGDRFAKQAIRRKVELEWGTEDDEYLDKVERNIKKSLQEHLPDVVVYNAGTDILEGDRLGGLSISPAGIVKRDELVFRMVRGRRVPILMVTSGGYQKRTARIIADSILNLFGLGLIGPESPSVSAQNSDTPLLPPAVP
Sequence of Histone deacetylase 2 (Q92769 whole entry, the tested form may be a part): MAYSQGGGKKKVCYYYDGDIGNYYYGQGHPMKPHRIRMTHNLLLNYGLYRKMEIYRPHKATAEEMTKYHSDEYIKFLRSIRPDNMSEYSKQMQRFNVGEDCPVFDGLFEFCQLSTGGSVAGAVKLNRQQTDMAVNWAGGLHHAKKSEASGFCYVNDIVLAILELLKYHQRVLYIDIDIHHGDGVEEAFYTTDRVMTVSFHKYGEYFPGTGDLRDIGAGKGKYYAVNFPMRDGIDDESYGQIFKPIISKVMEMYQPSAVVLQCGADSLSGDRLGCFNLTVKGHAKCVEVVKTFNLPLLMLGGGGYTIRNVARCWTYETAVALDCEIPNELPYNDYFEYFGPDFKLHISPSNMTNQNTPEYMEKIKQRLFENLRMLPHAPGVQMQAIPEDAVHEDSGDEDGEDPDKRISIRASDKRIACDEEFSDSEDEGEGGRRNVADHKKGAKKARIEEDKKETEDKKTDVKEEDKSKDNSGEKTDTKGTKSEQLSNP

SMILES	IC50 (MDA-MB-231) [nM]	IC50 (HCT-116) [nM]	IC50 [4] [nM]	Kd [5] [nM]	IC50 (MCF7) [nM]	IC50 (PC-3) [nM]	IC50 [6] [nM]	IC50 (Histone deacetylase 1) [nM]	further results
O=C(CCCCCCOc1ccc2cc1COC/C=C/COCc1cccc(c1)-c1ccnc(n1)N2)NO									Activity (HL-60 [1]): 47%; IC50 (HEL 92.1.7): 940 nM; IC50 (cells [2]): 2070 nM; IC50 (KMS-12-BM): 2110 nM; IC50 (Jurkat): 1190 nM; IC50 (HL-60 [3]): 4000 nM
O=C(CCCn1cc(-c2ncnc3[nH]ccc23)cn1)NO	> 100000	> 100000	3560	5000	> 100000	> 100000	604		
O=C(CCCCCCC(=O)Nc1ccc(NC(=O)CCCn2cc(-c3ncnc4[nH]ccc34)cn2)cc1)NO	> 100000	> 100000	1200	2000	> 100000	> 100000	550		
C1=N/C2=N/c3ccc(OCCN4CCCC4)c(c3)COC/C=C/COCc3cccc(c3)C(=C1)N2 [PACRITINIB]									IC50 (MOLM-14): 79 nM; IC50 (cells [7]): 1600 nM; IC50 (cells [2]): 2020 nM; IC50 (KMS-12-BM): 750 nM
CC(CCCCCC(=O)NO)n1cc(-c2ncnc3[nH]ccc23)cn1 (stereo not drawn)			65				1	6	IC50 [8]: 436 nM; IC50 (Histone deacetylase 9): 8500 nM; IC50 (Histone deacetylase 2): 47 nM; inhibition [9]: 8%; IC50 (Histone deacetylase 8): 310 nM; IC50 (Histone deacetylase 5): 7400 nM; IC50 [10]: 144 nM; inhibition [11]: 40%; inhibition [12]: 33%; IC50 [13]: 24 nM; IC50 [14]: 31 nM; IC50 [15]: 11 nM
O=C(CCCCCCC(=O)Nc1ccc(CCCn2cc(-c3ncnc4[nH]ccc34)cn2)cc1)NO	70000	23000	865	2000	> 50000	> 50000	0.9	265	
O=C(CCCCn1cc(-c2ncnc3[nH]ccc23)cn1)NO	17300	46200			12800	> 100000	6	854	
O=C(CCCCCCCCCCn1cc(-c2ncnc3[nH]ccc23)cn1)NO	12900	41100	43	< 1000	13300	54300	88	3540	

Now from value to molecule, other results behind:

IC50 (MDA-MB-231) [nM]	IC50 (HCT-116) [nM]	IC50 [4] [nM]	Kd [5] [nM]	IC50 (MCF7) [nM]	IC50 (PC-3) [nM]	IC50 [6] [nM]	IC50 (Histone deacetylase 1) [nM]	SMILES	further results
12900	11800	481	2000	12400	12900	1.8	36	O=C(CCCCCCCn1cc(-c2ncnc3[nH]ccc23)cn1)NO	
25500	19400	265	1000	15200	23900	0.14	110	O=C(CCCCCCC(=O)Nc1ccc(NCCCn2cc(-c3ncnc4[nH]ccc34)cn2)cc1)NO	IC50 (HEL 92.1.7): > 4000 nM; IC50 (Jurkat): 4000 nM; IC50 (HL-60 [3]): > 10000 nM
10400	2000			3700	8600			CN1CCc2c(c3ccccc3n2Cc2ccc(C(=O)NO)cc2)C1 [TUBASTATIN A]	IC50 (HEL 92.1.7): > 4000 nM; IC50 (Jurkat): > 4000 nM; IC50 (HL-60 [3]): > 4000 nM
	8990			8160	18800	2.9	138	O=C(CCCCCn1cc(-c2ncnc3[nH]ccc23)cn1)NO	
	1850							O=C(CCCCCCC(=O)Nc1ccccc1)NO [VORINOSTAT]	
